# This sample holds only a part of the variants without activity.
# B1: tRNA (parent)
# chain: CUCUCGGUAGCCAAGUUGGUUUAAGGCGCAAGACUUUAAUUUAUCACUACGAAAUCUUGAGAUCGGGCGUUCGACUCGCCCCCGGGAGAUUUUUUCCUCGAGCAA
# Variants of: B1
# Test: nonsense suppression (GFP-seq) (ratio to wild type); higher = more function; SUP4oc tRNA, yeast GFP reporter sort-seq
# How it was run: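 To measure nonsense suppression, tRNA variants from a library carrying ~3% random mutations were integrated into the yeast genome alongside RFP and a GFP ochre reporter under galactose control. Growth took place in raffinose/galactose medium supplemented with 80 mg/L adenine, followed by sorting into GFP/RFP bins and Illumina sequencing of each bin (phred ≥30). For each variant with ≥100 reads and ≥30 cells, the bin median GFP/RFP values were weighted by its estimated cell share per bin and referenced to the unmutated parent tRNA.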
row,Variant,nonsense suppression
1,CUCUCGGUAGCCAAGUUGGUUUAUGGCGCAAGACUUUAAUUUAUCACUACGAAACCUUGAGAUCGGGCGUUCGACUCGCCCCCGGGAGAUUUUUUCCUCGAGCAA,0.104
2,CUCUCGGUAGCCAAGUUGGUUUAAUGCGCAAGACUUUAAUUUAUCACUACGAAAUCUUGCGAUCGGGCGUUCGACUCGCCCCCGGGAGAUUUUUUCCUCGAGCAA,≤ 0.026
3,CUCUCGGUAGCCAAGUUGGUUUAAUGCGCAAGACUUUAAUUUAUCACUACGAAAUCUUGAGAUCGGGCGUUCGAUUCGCCCCCGGGAGAUUUUUUCCUCGAGCAA,≤ 0.026
4,CUCUCGGUAGCCAAGUUGGUUUAACGCGCACGACUUUAAUUUAUCACUACGAAAUCUUGAGAUCGGGCGUUCAACUCGCCCCCGGGAGAUUUUUUCCUCGAGCAA,≤ 0.026
5,CUCUCGGUAGCCAAGUUGGUUUAAAGCGCAAUACUUUAAUUUAUCACUACGAAAUCUUGAGAUCGGGCGUUCGACUCGCCCCCGGGAGAUUUUUUCCUCGAGCAA,≤ 0.026
6,CUCUCGGUAGCCAAGUUGGUUUAUGGCGCAAGACUUUAAUUUAUCACUACGAAAUCUCGAGAUCGGGCGUUCGACUCGCCCCCGAGAGAUUUUUUCCUCGAGCAA,≤ 0.026
7,CUCUCGGUAGCCAAGUUGGUUUAUGGCGCAAGACUUUAAUUUAUCACUACGAAAUCUUGAGAUCGGGCGUUCGACCCGCCCCCGGGAGAUUUUUUCCUCGAGCAA,0.131
8,CUCUCGGUAGCCAAGUUGGUUUAACGCCCAAGACUUUAAUUUAUCACUACGAAAUCUUGAGUUCGGGCGUUCGACUCGCCCCCGGGAGAUUUUUUCCUCGAGCAA,≤ 0.026
9,CUCUCGGUAGCCAAGUUGGUUUAAUGCGCAAGACUUUAAUUUAUCACUACGAAAUCUUGAGACCGGGCGUUCGACUCGACCCCGGGAGAUUUUUUCCUCGAGCAA,≤ 0.026
10,CUCUCGGUAGCCAAGUUGGUUUAACGCGCAAGACUUUAAUUUAUCACUACGAAAUCUUGGGAUCGGGCGUUCGACUCGCCCCCGGGAGAUUUUUUCCUCGAGCAA,0.0619
11,CUCUCGGUAGCCAAGUUGGUUUAAAGCGAAAGACUUUAAUUUAUCACUACGAAAUCUUGAGAUCGGGCGUUCGACUCGCCCCCCGGAGAUUUUUUCCUCGAGCAA,0.027
12,CUCUCGGUAGCCAAGUUGGUUUAAAGCGCCAGACUUUAAUUUAUCACUACGAAAUCUUGAGAUCGGGCGUUCGACUCGCCCCCGGGAGAUUUUUUCCUCGAGCAA,≤ 0.026
13,CUCUCGGUAGCCAAGUUGGUUUAAUGCGCAAGACUUUAAUUUAUCACUACGAAAUCUUGGAAUCGGGCGUUCGACUCGCCCCCGGGAGAUUUUUUCCUCGAGCAA,≤ 0.026
14,CUCUCGGUAGCCAAGUUGGUUUAAGACGCACGACUUUAAUUUAUCACUACGAAAUCUUGAGAUCGGGCGUUCGACUCGCCCCCGGGAGAUUUUUUCCUCGAGCAA,≤ 0.026
15,CUCUCGGUAGCCAAGUUGGUUUAAAGCGCAAGACUUUAAUUUAUCACUACGAAAUCCUGAGAUCGGGCGUUCGACUCGCCCCCGGGAGAUUUUUUCCUCGAGCAA,≤ 0.026
16,CUCUCGGUAGCCAAGUUGGUUUAAAUCGCAAGACUUUAAUUUAUCACUACGAAAUGUUGAGAUCGGGCGUUCGACUCGCCCCCGGGAGAUUUUUUCCUCGAGCAA,0.0585
17,CUCUCGGUAGCCAAGUUGGUUUAACGCGCAAGAAUUUAAUUUAUCACUACGAAAUCUUGAGAUCGGGCGUUCGACUCGCCCCCGGGGGAUUUUUUCCUCGAGCAA,≤ 0.026
18,CUCUCGGUAGCCAAGUUGGUUUAUGGCGCAAGACGUUAAUUUAUCACUACGAAAUCUUGAGAUCGGGCGUUCGACUCGCCCCCGGGAGGUUUUUUCCUCGAGCAA,≤ 0.026
19,CUCUCGGUAGCCAAGUUGGUUUAAUGCGCAAGACUUUAAUUUAUCACUACGAAAUCUUGAAAUCGGGCGUUCGACUCGCCCGCGGGAUAUUUUUUCCUCGAGCAA,≤ 0.026
20,CUCUCGGUAGCCAAGUUGGUUUAAAGCGCAAUACUUUAAUUUAUCACUACGAAAUCUUGAGAUCGGGCGUGCGACUCGCCCCCGGGAGAUUUUUUCCUCGAGCAA,≤ 0.026
21,CUCUCGGUAGCCAAGUUGGUUUAACGCGCAAGACUUUAAUUUAUCACUACGAAAUCUUGAGAACGGGCGUUCGACUCGCCCCCGGGAGAUUUUUUCCUCGAGCAA,≤ 0.026
22,CUCUCGGUAGCCAAGUUGGUUUAAUGCGCAAGACUUUAAUUUAUCACUACGAAAUCUUGAGAGCGGGCGUUCGACUCGCCCCCGGGAGAUUUUUUCCUCGAGCAA,0.0371
23,CUCUCGGUAGCCAAGUUGGUUUAACGCGCUAGACUUUAAUUUAUCACUACGAAAUCUUGAGAUCGGGCGUUCGACUCGCCCCCGGGAGAUUUUUUCCUCGAGCAA,0.0299
24,CUCUCGGUAGCCAAGUUGGUUUAAAGCGCAAGACUUUAAUUUAUCACUACGAAAUCUUGAGAUCGGGCGCUCUACUCGCCCCCGGGAGAUUUUUUCCUCGAGCAA,≤ 0.026
25,CUCUCGGUAGCCAAGUUGGUUUAAUGCGCAAGACUUUAAUUUAUCACUACGAAAUCUGGAGAUCGGGGGUUCGACUCGCCCCCGGGAGAUUUUUUCCUCGAGCAA,≤ 0.026
26,CUCUCGGUAGCCAAGUUGGUUUAAUGCGCAAGACUUUAAUUUAUCACUACGAAAUCUUGAGAUCGGGCGUUCUACUCGCCCCCGGGAGAUUUUUUCCUCGAGCAA,≤ 0.026
27,CUCUCGGUAGCCAAGUUGGUUUAAUGCGCAAGACUUUAAUUUAUCACUACGAAAUCUUGAUAUCGGGUGUUCGACUCGCCCCCGGGAGAUUUUUUCCUCGAGCAA,≤ 0.026
